Experimental data: ChEMBL document CHEMBL1649374 (Eur J Med Chem, 2011)
One block for each molecule: values may come before it. Active and inactive are the calls of the source. No cut-off for these calls is given here.

Key:
Dipeptidyl peptidase 8 = Dipeptidyl peptidase 8 (Homo sapiens, UniProt Q6V1X1); test: Inhibition of DPP8 after 20 mins by fluorescence assay
Summary of the method: (§1)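 Enzyme and inhibitor were preincubated for 10 min at room temperature in 50 mM Tris pH 7.5 with 0.1% BSA. The reaction was started with Gly-Pro-AMC and run for 20 min at room temperature. IC50 is the mean of three separate experiments, from curve fitting.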

Dipeptidyl peptidase 9 = Dipeptidyl peptidase 9 (Homo sapiens, UniProt Q86TI2); test: Inhibition of DPP9 after 20 mins by fluorescence assay; summary of the method: as §1
Chain of Dipeptidyl peptidase 9 (Q86TI2 whole entry): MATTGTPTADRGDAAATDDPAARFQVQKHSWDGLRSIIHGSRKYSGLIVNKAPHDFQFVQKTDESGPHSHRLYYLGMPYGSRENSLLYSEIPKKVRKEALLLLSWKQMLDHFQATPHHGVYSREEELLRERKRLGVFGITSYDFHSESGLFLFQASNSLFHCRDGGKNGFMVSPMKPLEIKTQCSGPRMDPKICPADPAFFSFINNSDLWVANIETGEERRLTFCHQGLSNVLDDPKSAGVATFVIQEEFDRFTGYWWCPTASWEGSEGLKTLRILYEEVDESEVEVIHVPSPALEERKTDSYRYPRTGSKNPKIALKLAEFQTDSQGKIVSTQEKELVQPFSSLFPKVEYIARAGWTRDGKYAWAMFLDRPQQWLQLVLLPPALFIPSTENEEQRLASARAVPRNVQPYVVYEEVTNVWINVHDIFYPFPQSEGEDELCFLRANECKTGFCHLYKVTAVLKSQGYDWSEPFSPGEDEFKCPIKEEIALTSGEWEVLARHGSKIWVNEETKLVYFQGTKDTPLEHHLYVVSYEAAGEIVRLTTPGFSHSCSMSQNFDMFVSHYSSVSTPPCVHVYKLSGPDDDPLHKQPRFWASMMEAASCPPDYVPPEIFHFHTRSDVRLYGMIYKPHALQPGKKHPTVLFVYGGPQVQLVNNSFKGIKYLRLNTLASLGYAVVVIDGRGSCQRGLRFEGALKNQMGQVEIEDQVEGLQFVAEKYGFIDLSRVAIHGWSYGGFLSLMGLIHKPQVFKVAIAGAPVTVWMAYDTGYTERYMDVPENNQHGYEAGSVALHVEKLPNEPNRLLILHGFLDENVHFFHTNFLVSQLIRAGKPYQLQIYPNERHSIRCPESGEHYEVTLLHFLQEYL

Dipeptidyl peptidase 4 = Dipeptidyl peptidase 4 (Homo sapiens, UniProt P27487); test: Inhibition of DPP4 after 20 mins by fluorescence assay
Chain of Dipeptidyl peptidase 4 (P27487 whole entry): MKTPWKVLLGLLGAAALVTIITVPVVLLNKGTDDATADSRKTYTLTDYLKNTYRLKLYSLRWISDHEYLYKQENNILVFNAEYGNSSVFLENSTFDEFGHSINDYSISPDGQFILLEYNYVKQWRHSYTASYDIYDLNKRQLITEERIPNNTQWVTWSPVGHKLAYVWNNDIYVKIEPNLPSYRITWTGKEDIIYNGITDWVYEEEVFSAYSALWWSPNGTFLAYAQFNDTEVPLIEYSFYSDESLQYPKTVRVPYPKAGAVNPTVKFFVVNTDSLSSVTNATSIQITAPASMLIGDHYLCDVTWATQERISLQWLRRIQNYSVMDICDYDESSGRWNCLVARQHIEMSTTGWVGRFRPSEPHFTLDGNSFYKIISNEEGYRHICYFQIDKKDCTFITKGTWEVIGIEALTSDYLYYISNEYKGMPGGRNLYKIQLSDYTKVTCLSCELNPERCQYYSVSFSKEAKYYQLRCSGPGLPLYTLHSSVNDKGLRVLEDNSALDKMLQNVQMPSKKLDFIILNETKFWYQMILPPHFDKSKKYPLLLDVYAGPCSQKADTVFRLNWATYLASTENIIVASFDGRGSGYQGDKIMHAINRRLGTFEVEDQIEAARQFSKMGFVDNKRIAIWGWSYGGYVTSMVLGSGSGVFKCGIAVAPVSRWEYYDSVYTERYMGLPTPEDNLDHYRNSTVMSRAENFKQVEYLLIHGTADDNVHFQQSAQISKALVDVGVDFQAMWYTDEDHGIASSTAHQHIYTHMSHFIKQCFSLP

[1] = Half life in Sprague-Dawley rat at 10 mg/kg, iv; type: ADME, organism-based; parameters: dose 10 mg/kg, route intravenous; conditions: in vivo
[2] = AUC (0 to t) in Beagle dog at 10 mg/kg, iv; type: ADME, organism-based, Canis lupus familiaris; parameters: dose 10 mg/kg, route intravenous; conditions: plasma
[3] = Half life in Beagle dog at 20 mg/kg, po; type: ADME, organism-based, Canis lupus familiaris; parameters: dose 20 mg/kg, route oral; conditions: in vivo
[4] = Oral bioavailability in Beagle dog at 20 mg/kg; type: ADME, organism-based, Canis lupus familiaris; conditions: in vivo
[5] = Mean residence time in Sprague-Dawley rat at 10 mg/kg, iv; type: ADME, organism-based; parameters: dose 10 mg/kg, route intravenous; conditions: in vivo
[6] = AUC (0 to t) in Sprague-Dawley rat at 10 mg/kg, iv; type: ADME, organism-based; parameters: dose 10 mg/kg, route intravenous; conditions: plasma
[7] = AUC (0 to t) in Beagle dog at 20 mg/kg, po; type: ADME, organism-based, Canis lupus familiaris; parameters: dose 20 mg/kg, route oral; conditions: plasma
[8] = Cmax in Beagle dog at 20 mg/kg, po; type: ADME, organism-based, Canis lupus familiaris; parameters: dose 20 mg/kg, route oral; conditions: in vivo
[9] = molecular target: Voltage-gated inwardly rectifying potassium channel KCNH2 (Homo sapiens, UniProt Q12809); test: Inhibition of human ERG expressed in HEK293 cells after 3 hrs by nonradioactive rubidium efflux assay; type: cell-based; conditions: hek293, 3 h
Chain of Voltage-gated inwardly rectifying potassium channel KCNH2 (Q12809 whole entry): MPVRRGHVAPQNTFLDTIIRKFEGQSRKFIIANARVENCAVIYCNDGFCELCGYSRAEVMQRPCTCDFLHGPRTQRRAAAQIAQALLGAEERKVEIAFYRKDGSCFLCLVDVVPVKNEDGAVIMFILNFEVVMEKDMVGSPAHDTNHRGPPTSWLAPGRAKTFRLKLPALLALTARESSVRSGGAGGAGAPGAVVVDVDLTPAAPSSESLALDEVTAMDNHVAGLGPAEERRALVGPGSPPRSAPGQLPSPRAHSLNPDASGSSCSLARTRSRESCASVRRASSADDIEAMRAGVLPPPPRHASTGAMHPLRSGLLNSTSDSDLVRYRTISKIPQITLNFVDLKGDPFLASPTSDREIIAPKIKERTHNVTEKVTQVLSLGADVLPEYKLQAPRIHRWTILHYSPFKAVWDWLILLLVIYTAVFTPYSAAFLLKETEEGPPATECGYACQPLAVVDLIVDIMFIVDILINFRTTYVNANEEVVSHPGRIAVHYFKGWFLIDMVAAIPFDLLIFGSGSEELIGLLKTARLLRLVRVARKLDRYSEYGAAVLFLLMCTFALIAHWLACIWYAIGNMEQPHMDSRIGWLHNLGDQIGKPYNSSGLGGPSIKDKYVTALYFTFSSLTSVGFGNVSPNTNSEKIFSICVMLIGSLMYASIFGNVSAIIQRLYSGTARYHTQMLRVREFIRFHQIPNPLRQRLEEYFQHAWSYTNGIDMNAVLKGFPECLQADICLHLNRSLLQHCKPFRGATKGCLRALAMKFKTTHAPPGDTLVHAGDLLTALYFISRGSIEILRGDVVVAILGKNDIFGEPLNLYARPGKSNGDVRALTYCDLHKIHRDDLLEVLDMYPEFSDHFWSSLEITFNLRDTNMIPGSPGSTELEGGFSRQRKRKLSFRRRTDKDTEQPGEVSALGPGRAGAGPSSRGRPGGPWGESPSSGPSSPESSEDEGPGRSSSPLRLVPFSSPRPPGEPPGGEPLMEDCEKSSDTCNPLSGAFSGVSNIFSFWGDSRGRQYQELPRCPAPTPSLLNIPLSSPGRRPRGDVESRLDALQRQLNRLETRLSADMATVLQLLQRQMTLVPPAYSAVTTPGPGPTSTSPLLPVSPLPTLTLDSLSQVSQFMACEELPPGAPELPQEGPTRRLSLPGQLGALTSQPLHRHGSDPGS

[10] = Tmax in Sprague-Dawley rat at 20 mg/kg, po; type: ADME, organism-based; parameters: dose 20 mg/kg, route oral; conditions: in vivo
Mus musculus [11] = test: Antidiabetic activity in C57BL/6J mouse high-fat diet model assessed as reduction in glucose AUC (0 to 120) at 3 mg/kg, po pretreated 30 mins before glucose challenge measured by oral glucose tolerance test; type: functional, organism-based; parameters: dose 3 mg/kg
[12] = Plasma clearance in Sprague-Dawley rat at 10 mg/kg, iv; type: ADME, organism-based; parameters: dose 10 mg/kg, route intravenous
[13] = Mean residence time in Beagle dog at 10 mg/kg, iv; type: ADME, organism-based, Canis lupus familiaris; parameters: dose 10 mg/kg, route intravenous; conditions: in vivo
[14] = Cmax in Sprague-Dawley rat at 10 mg/kg, iv; type: ADME, organism-based; parameters: dose 10 mg/kg, route intravenous; conditions: in vivo
[15] = Mean residence time in Beagle dog at 20 mg/kg, po; type: ADME, organism-based, Canis lupus familiaris; parameters: dose 20 mg/kg, route oral; conditions: in vivo
Rattus norvegicus = test: AUC (0 to t) in Sprague-Dawley rat at 20 mg/kg, po; type: ADME, organism-based, Plasma; parameters: dose 20 mg/kg, route oral; conditions: in vivo
Mus musculus [16] = test: Antidiabetic activity in ICR mouse assessed as reduction of serum DPP4 activity at 3 mg/kg, po; type: functional, organism-based; parameters: dose 3 mg/kg
Summary of the method: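 Compound was given orally at 3 mg/kg, or vehicle, with n = 5 per group. Serum was mixed with 80 mM MgCl2 for 5 min at room temperature, then 0.1 mM Gly-Pro-AMC and buffer were added. Fluorescence (ex 380 nm, em 460 nm) was read every 3 min over 18 min, and serum DPP-IV specific activity was calculated from these reads.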

[17] = Cmax in Sprague-Dawley rat at 20 mg/kg, po; type: ADME, organism-based; parameters: dose 20 mg/kg, route oral; conditions: in vivo
[18] = Oral bioavailability in Sprague-Dawley rat at 20 mg/kg; type: ADME, organism-based; conditions: in vivo
[19] = Tmax in Sprague-Dawley rat at 10 mg/kg, iv; type: ADME, organism-based; parameters: dose 10 mg/kg, route intravenous; conditions: in vivo
[20] = Half life in Beagle dog at 10 mg/kg, iv; type: ADME, organism-based, Canis lupus familiaris; parameters: dose 10 mg/kg, route intravenous; conditions: in vivo
[21] = Mean residence time in Sprague-Dawley rat at 20 mg/kg, po; type: ADME, organism-based; parameters: dose 20 mg/kg, route oral; conditions: in vivo
[22] = Half life in Sprague-Dawley rat at 20 mg/kg, po; type: ADME, organism-based; parameters: dose 20 mg/kg, route oral; conditions: in vivo
[23] = Tmax in Beagle dog at 20 mg/kg, po; type: ADME, organism-based, Canis lupus familiaris; parameters: dose 20 mg/kg, route oral; conditions: in vivo
[24] = Cmax in Beagle dog at 10 mg/kg, iv; type: ADME, organism-based, Canis lupus familiaris; parameters: dose 10 mg/kg, route intravenous; conditions: in vivo
[25] = Tmax in Beagle dog at 10 mg/kg, iv; type: ADME, organism-based, Canis lupus familiaris; parameters: dose 10 mg/kg, route intravenous; conditions: in vivo
[26] = Plasma clearance in Beagle dog at 10 mg/kg, iv; type: ADME, organism-based, Canis lupus familiaris; parameters: dose 10 mg/kg, route intravenous
[27] = Plasma clearance in Beagle dog at 20 mg/kg, po; type: ADME, organism-based, Canis lupus familiaris; parameters: dose 20 mg/kg, route oral

Chain of Dipeptidyl peptidase 8 (Q6V1X1 whole entry): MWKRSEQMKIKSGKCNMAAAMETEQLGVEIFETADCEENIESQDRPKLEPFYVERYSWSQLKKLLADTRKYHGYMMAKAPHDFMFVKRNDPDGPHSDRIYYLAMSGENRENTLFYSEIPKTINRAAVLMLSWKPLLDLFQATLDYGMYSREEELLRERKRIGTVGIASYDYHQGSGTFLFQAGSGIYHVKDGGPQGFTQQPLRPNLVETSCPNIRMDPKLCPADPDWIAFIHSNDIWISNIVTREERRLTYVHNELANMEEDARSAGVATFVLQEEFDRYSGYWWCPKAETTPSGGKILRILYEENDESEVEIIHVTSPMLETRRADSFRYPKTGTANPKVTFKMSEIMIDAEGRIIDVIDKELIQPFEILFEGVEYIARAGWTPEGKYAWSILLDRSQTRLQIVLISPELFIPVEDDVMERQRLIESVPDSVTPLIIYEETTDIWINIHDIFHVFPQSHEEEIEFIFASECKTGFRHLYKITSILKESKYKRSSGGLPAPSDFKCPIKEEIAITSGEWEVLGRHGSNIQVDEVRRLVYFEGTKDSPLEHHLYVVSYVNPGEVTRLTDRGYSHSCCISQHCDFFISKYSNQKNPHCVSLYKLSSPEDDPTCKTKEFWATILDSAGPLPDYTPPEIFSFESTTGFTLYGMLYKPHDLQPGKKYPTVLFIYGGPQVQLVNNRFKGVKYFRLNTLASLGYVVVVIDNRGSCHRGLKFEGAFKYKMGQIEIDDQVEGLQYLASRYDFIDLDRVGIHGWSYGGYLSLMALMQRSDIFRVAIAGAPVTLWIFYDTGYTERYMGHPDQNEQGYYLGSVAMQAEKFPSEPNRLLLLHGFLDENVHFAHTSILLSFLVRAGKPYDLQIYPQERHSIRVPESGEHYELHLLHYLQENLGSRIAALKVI

- IC50 (Dipeptidyl peptidase 8): > 25 µM
- IC50 (Dipeptidyl peptidase 9): > 25 µM
- IC50 (Dipeptidyl peptidase 4): 0.0888 µM
SMILES: N#Cc1ccccc1Cn1c(N2CCC[C@@H](N)C2)nc2scc(C(F)(F)F)c2c1=O

- IC50 (Dipeptidyl peptidase 8): > 25 µM
- half-life [1]: 5.9 h
- AUC(0-t) [2]: 13300 ng·h/mL
- half-life [3]: 11.3 h
- bioavailability [4]: 42.3%
- MRT [5]: 2.7 h
- AUC(0-t) [6]: 1480 ng·h/mL
- IC50 (Dipeptidyl peptidase 9): > 25 µM
- AUC(0-t) [7]: 11200 ng·h/mL
- Cmax [8]: 2070 ng/mL
- Tmax [10]: 0.59 h
- clearance [12]: 116 mL/min/kg
- MRT [13]: 6 h
- Cmax [14]: 1230 ng/mL
- MRT [15]: 9 h
- AUC (Rattus norvegicus): 690 ng·h/mL
- Cmax [17]: 170 ng/mL
- bioavailability [18]: 23.7%
- Tmax [19]: 2.4 min
- half-life [20]: 10.1 h
- MRT [21]: 6.7 h
- half-life [22]: 7 h
- Tmax [23]: 0.91 h
- IC50 (Dipeptidyl peptidase 4): 0.00033 µM
- Cmax [24]: 5750 ng/mL
- Tmax [25]: 6 min
- clearance [26]: 22.2 mL/min/kg
- CL/F [27]: 11.5 mL/min/kg
SMILES: N#Cc1ccccc1Cn1c(N2CCC[C@@H](N)C2)nc2ccsc2c1=O
- Activity [9]: 517.4 µM
- Activity (Mus musculus [11]): Active
- Activity (Mus musculus [16]): Active

- IC50 (Dipeptidyl peptidase 8): > 25 µM
- IC50 (Dipeptidyl peptidase 9): > 25 µM
- IC50 (Dipeptidyl peptidase 4): 0.00087 µM
SMILES: N#Cc1ccccc1Cn1c(N2CCC[C@@H](N)C2)nc2sccc2c1=O
- Activity [9]: 484.6 µM

- IC50 (Dipeptidyl peptidase 8): > 25 µM
- IC50 (Dipeptidyl peptidase 9): > 25 µM
- IC50 (Dipeptidyl peptidase 4): 0.00172 µM
SMILES: Cc1csc2c(=O)n(Cc3ccccc3C#N)c(N3CCC[C@@H](N)C3)nc12
- Activity [9]: 203.5 µM

- IC50 (Dipeptidyl peptidase 8): > 25 µM
- IC50 (Dipeptidyl peptidase 9): > 25 µM
- IC50 (Dipeptidyl peptidase 4): 0.00132 µM
SMILES: Cc1csc2nc(N3CCC[C@@H](N)C3)n(Cc3ccccc3C#N)c(=O)c12
- Activity [9]: 376.3 µM
